# Source: ChEMBL document CHEMBL1126855, “Synthesis and structure-activity relationships of a series of penicillin-derived HIV proteinase inhibitors containing a stereochemically unique peptide isostere” (J Med Chem, 1993)
# pEC50, pIC50: −log10 of the molar value.
# Columns and labels:
# [1] = test system: MT4; test: Inhibition of cytopathic effect of HIV-1 in MT-4 cells; type: functional, cell-based; conditions: Homo sapiens
# [2] = target: Human immunodeficiency virus type 1 protease (Human immunodeficiency virus 1, UniProt Q72874); test: Inhibitory activity against HIV-1 protease.
# Summary of the method: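 IC50 against HIV-1 proteinase, from duplicate determinations at each inhibitor concentration, with mean values used for analysis. Results were standardized against a control run in every assay.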
SMILES,pEC50 [1],pIC50 [2]
CC(C)CNC(=O)C[C@@H](O)[C@@H](Cc1ccccc1)NC(=O)[C@@H]1N[C@@H]([C@H](NC(=O)Cc2ccccc2)C(=O)NCc2ccccc2)SC1(C)C,< 3.82,7.16
CC1(C)S[C@H]([C@H](NC(=O)Cc2ccccc2)C(=O)NCc2ccccc2)N[C@H]1C(=O)N[C@@H](CO)CCc1ccccc1,,4.60
CC1(C)S[C@H]([C@H](NC(=O)Cc2ccccc2)C(=O)NCc2ccccc2)N[C@H]1C(=O)N[C@H](Cc1ccccc1)[C@H](O)CC(=O)NCC(O)CO (some centres not stated),4.40,7.02
CCCCC(CO)NC(=O)[C@@H]1N[C@@H]([C@H](NC(=O)Cc2ccccc2)C(=O)NCc2ccccc2)SC1(C)C (some centres not stated) [listing 1 of 2 here],,6.60
CC(C)[C@H](CO)NC(=O)[C@@H]1N[C@@H]([C@H](NC(=O)Cc2ccccc2)C(=O)NCc2ccccc2)SC1(C)C,,< 5.33
C[C@H](Cc1ccccc1)NC(=O)[C@@H]1N[C@@H]([C@H](NC(=O)Cc2ccccc2)C(=O)NCc2ccccc2)SC1(C)C,,< 3.74
CC1(C)S[C@H]([C@H](NC(=O)Cc2ccccc2)C(=O)NCc2ccccc2)N[C@H]1C(=O)N[C@@H](CO)Cc1ccccc1,,6.82
CC1(C)S[C@H]([C@H](NC(=O)Cc2ccccc2)C(=O)NCc2ccccc2)N[C@H]1C(=O)NCC(O)CNC(=O)[C@@H]1N[C@@H]([C@H](NC(=O)Cc2ccccc2)C(=O)NCc2ccccc2)SC1(C)C,5.59,8.30
CCCCC(CO)NC(=O)[C@@H]1N[C@@H]([C@H](NC(=O)Cc2ccccc2)C(=O)NCc2ccccc2)SC1(C)C (some centres not stated) [listing 2 of 2 here],,< 5.34
CCC(C)C(CO)NC(=O)[C@@H]1N[C@@H]([C@H](NC(=O)Cc2ccccc2)C(=O)NCc2ccccc2)SC1(C)C (some centres not stated),,< 6.27
CC1(C)S[C@H]([C@H](NC(=O)Cc2ccccc2)C(=O)NCc2ccccc2)N[C@H]1C(=O)N[C@H](Cc1ccccc1)[C@H](O)CC(=O)N[C@H](CO)Cc1ccccc1,< 4.00,6.66
CC1(C)S[C@H]([C@H](NC(=O)Cc2ccccc2)C(=O)NCc2ccccc2)N[C@H]1C(=O)N[C@H](Cc1ccccc1)[C@H](O)CC(=O)NCCc1ncc[nH]1,,6.52
C[C@H](CO)NC(=O)[C@@H]1N[C@@H]([C@H](NC(=O)Cc2ccccc2)C(=O)NCc2ccccc2)SC1(C)C,,< 4.70
C[C@@H](Cc1ccccc1)NC(=O)[C@@H]1N[C@@H]([C@H](NC(=O)Cc2ccccc2)C(=O)NCc2ccccc2)SC1(C)C,,< 3.74
CC1(C)S[C@H]([C@H](NC(=O)Cc2ccccc2)C(=O)NCc2ccccc2)N[C@H]1C(=O)N[C@H](Cc1ccccc1)[C@H](O)CC(=O)N[C@@H](CO)Cc1ccccc1,< 4.00,6.77
CC1(C)S[C@H]([C@H](NC(=O)Cc2ccccc2)C(=O)NCc2ccccc2)N[C@H]1C(N)=O,,< 3.64

SMILES,pEC50 [1],pIC50 [2]
CC1(C)S[C@H]([C@H](NC(=O)Cc2ccccc2)C(=O)NCc2ccccc2)N[C@H]1C(=O)N[C@H](Cc1ccccc1)[C@H](O)CC(=O)N[C@@H](CO)c1ccccc1,< 4.00,6.72
CC1(C)S[C@H]([C@H](NC(=O)Cc2ccccc2)C(=O)NCc2ccccc2)N[C@H]1C(=O)N[C@H](Cc1ccccc1)[C@H](O)CC(=O)NCCO,,5.96
CC1(C)S[C@H]([C@H](NC(=O)Cc2ccccc2)C(=O)NCc2ccccc2)N[C@H]1C(=O)N[C@H](CO)CCc1ccccc1,,4.59
CC1(C)S[C@H]([C@H](NC(=O)Cc2ccccc2)C(=O)NCc2ccccc2)N[C@H]1C(=O)N[C@H](Cc1ccccc1)[C@H](O)CC(N)=O,< 4.00,7.09
CC1(C)S[C@H]([C@H](NC(=O)Cc2ccccc2)C(=O)NCc2ccccc2)N[C@H]1C(=O)N[C@H](CO)Cc1ccccc1,,< 3.77
CC1(C)S[C@H]([C@H](NC(=O)Cc2ccccc2)C(=O)NCc2ccccc2)N[C@H]1C(=O)NCCO,,3.74
CC1(C)S[C@H]([C@H](NC(=O)Cc2ccccc2)C(=O)NCc2ccccc2)N[C@H]1C(=O)N[C@H](Cc1ccccc1)[C@@H](O)CC(N)=O,,5.72
CC1(C)S[C@H]([C@H](NC(=O)Cc2ccccc2)C(=O)NCc2ccccc2)N[C@H]1C(=O)N[C@H](Cc1ccccc1)[C@@H](O)CC(=O)NCc1ccccc1,,5.54
CC1(C)S[C@H]([C@H](NC(=O)Cc2ccccc2)C(=O)NCc2ccccc2)N[C@H]1C(=O)N[C@H](Cc1ccccc1)[C@H](O)CC(=O)N[C@H](CO)c1ccccc1,4.97,6.77
CC1(C)S[C@H]([C@H](NC(=O)Cc2ccccc2)C(=O)NCc2ccccc2)N[C@H]1C(=O)N[C@H](Cc1ccccc1)C(O)CNC(=O)Cc1ccccc1 (some centres not stated),< 4.00,7.28
CC(C)CNC(=O)C[C@H](O)[C@@H](Cc1ccccc1)NC(=O)[C@@H]1N[C@@H]([C@H](NC(=O)Cc2ccccc2)C(=O)NCc2ccccc2)SC1(C)C,,5.55
CC1(C)S[C@H]([C@H](NC(=O)Cc2ccccc2)C(=O)NCc2ccccc2)N[C@H]1C(=O)NCCCNC(=O)[C@@H]1N[C@@H]([C@H](NC(=O)Cc2ccccc2)C(=O)NCc2ccccc2)SC1(C)C,,6.27
CC1(C)S[C@H]([C@H](NC(=O)Cc2ccccc2)C(=O)NCc2ccccc2)N[C@H]1C(=O)N[C@H](Cc1ccccc1)[C@H](O)CC(=O)NCCCO,5.24,7.27
CC(C)C[C@H](CO)NC(=O)[C@@H]1N[C@@H]([C@H](NC(=O)Cc2ccccc2)C(=O)NCc2ccccc2)SC1(C)C,,< 5.34
CC1(C)S[C@H]([C@H](NC(=O)Cc2ccccc2)C(=O)NCc2ccccc2)N[C@H]1C(=O)N[C@H](Cc1ccccc1)[C@H](O)CC(=O)NCc1ccccc1,5.33,8.34
